Test results as given in PMC5034805 (Journal of Clinical Pharmacology, 2015).
“Also recorded” adds a separate entry of the source. Where two headings read alike, the source gives them in different places.

How the values were obtained:
BCRP = details: in vitro; cited from earlier work
[1] = Ketoconazole drug–drug interaction study: romidepsin plasma pharmacokinetics; type: in vivo, human (patients with advanced cancer)
[2] = cited from earlier work
CYP1A1 = details: at plasma concentrations that are effective; cited from earlier work
hepatocytes = details: cited from earlier work
[3] = patients with CTCL or PTCL; cited from earlier work
[4] = Safety evaluation in the rifampin interaction study; type: in vivo, human (patients with advanced cancer); details: in two patients; romidepsin 14 mg/m^2 with rifampin 600 mg
Method in brief: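 Antiemetic prophylaxis; K or Mg supplemented below 3.8 or 0.85 mmol/L. Monitoring through closeout (days 15–20): AE type, severity and relatedness, examinations, vital signs, ECGs, concomitant medications, clinical labs. Summarised descriptively.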

P‐glycoprotein (P‐gp) = details: in vitro; cited from earlier work
[5] = Rifampin drug–drug interaction study: romidepsin plasma pharmacokinetics; type: in vivo, human (patients with advanced cancer)
[6] = Safety evaluation in the ketoconazole interaction study; type: in vivo, human (patients with advanced cancer)
CYP enzymes = details: at plasma concentrations that are effective; cited from earlier work
CYP2B6 = details: at plasma concentrations that are effective; cited from earlier work
α1‐acid‐glycoprotein = details: primarily to α1-acid-glycoprotein; cited from earlier work
CYP3A4 = details: at plasma concentrations that are effective; cited from earlier work
CYP3A = details: strong inhibitor of CYP3A; cited from earlier work
[7] = coadministration with ketoconazole vs alone
[8] = human, plasma, intravenous, 8 mg/m2
[9] = coadministration with rifampin 600 mg vs alone
[10] = human, plasma, intravenous, 14 mg/m2

C/C=C1\NC(=O)[C@H]2CSSCC/C=C/[C@H](CC(=O)N[C@H](C(C)C)C(=O)N2)OC(=O)[C@H](C(C)C)NC1=O [Romidepsin]
Substrate of BCRP (BCRP): not a substrate
Increase of mean romidepsin Cmax ([1]; coadministration with ketoconazole 400 mg vs alone): ~10%
Change of romidepsin clearance [1, 7]: decreased
Change of romidepsin volume of distribution [1, 7]: decreased
Tmax [1, 8]: 3.5 h
Vd [1, 8]: 236 L
clearance [1, 8]: 282 mL/min
half-life [1, 8]: 9.7 h
AUC(0-inf) ([1]; human, plasma, iv, 8 mg/m^2): 915 ng·h/mL
Cmax ([1]; human, plasma, iv, 8 mg/m^2): 229 ng/mL
Median Difference of Tmax ([1]; romidepsin + ketoconazole vs romidepsin alone, Hodges-Lehmann estimate): 0
Maximal tolerated dose (MTD) ([2]; given on days 1, 8, and 15 of a 28-day cycle): 13.3 mg/m^2
Maximal tolerated dose (MTD) ([2]; given on days 1 and 5 in a 21-day cycle): 17.8 mg/m^2
Dose-limiting toxicities ([2]; phase 1 dose escalation): fatigue, nausea, vomiting, thrombocytopenia (transient and grade 3) and neutropenia
Induction of CYP1A1 (CYP1A1): nor is it an inducer
Uptake into hepatocytes (hepatocytes): actively taken up into the liver; also recorded: active process
Effect of polymorphic variants of CYP3A on systemic exposure [3]: did not affect
Treatment-emergent SAEs [4]: 8
Substrate of the efflux transporter P-glycoprotein (P-gp) (P‐glycoprotein (P‐gp)): substrate
Decrease of romidepsin clearance [5, 9]: approximately 44%
Decrease of romidepsin volume of distribution [5, 9]: ~52%
Increase of mean romidepsin Cmax [5, 9]: ~60%
Tmax [5, 10]: 2.98 h
Vd [5, 10]: 162 L
clearance [5, 10]: 193 mL/min
half-life [5, 10]: 9.7 h
AUC(0-inf) ([5]; human, plasma, iv, 14 mg/m^2): 2230 ng·h/mL
Cmax ([5]; human, plasma, iv, 14 mg/m^2): 571 ng/mL
Deaths during the treatment period ([6]; romidepsin 8 mg/m^2 with ketoconazole 400 mg): No deaths
Inhibition of CYP enzymes (CYP enzymes): does not inhibit
Induction of CYP2B6 (CYP2B6): nor is it an inducer
Protein binding (α1‐acid‐glycoprotein): highly protein bound
Induction of CYP3A4 (CYP3A4): nor is it an inducer

CC(=O)N1CCN(c2ccc(OCC3COC(Cn4ccnc4)(c4ccc(Cl)cc4Cl)O3)cc2)CC1 (centres unmarked) [ketoconazole]
Increase of AUC of CYP3A substrates (CYP3A): ≥ 5 fold
Increases in liver enzymes AST or ALT ([6]; ketoconazole 400 mg daily days 4-8 with romidepsin 8 mg/m^2): not observed
